From ChEMBL document CHEMBL4138318, “Discovery of 5-Cyano-6-phenylpyrimidin Derivatives Containing an Acylurea Moiety as Orally Bioavailable Reversal Agents against P-Glycoprotein-Mediated Mutidrug Resistance” (J Med Chem, 2018)

Key:
[1] = biological target: ATP-dependent translocase ABCB1 (Homo sapiens, UniProt P08183); assay: Inhibition of ABCB1 in human SW620/AD300 cells assessed as potentiation of paclitaxel-induced cytotoxicity by measuring fold reduction in paclitaxel IC50 at 2 uM after 72 hrs by MTT assay relative to paclitaxel alone; type: cell-based
Sequence of ATP-dependent translocase ABCB1 (P08183 whole entry): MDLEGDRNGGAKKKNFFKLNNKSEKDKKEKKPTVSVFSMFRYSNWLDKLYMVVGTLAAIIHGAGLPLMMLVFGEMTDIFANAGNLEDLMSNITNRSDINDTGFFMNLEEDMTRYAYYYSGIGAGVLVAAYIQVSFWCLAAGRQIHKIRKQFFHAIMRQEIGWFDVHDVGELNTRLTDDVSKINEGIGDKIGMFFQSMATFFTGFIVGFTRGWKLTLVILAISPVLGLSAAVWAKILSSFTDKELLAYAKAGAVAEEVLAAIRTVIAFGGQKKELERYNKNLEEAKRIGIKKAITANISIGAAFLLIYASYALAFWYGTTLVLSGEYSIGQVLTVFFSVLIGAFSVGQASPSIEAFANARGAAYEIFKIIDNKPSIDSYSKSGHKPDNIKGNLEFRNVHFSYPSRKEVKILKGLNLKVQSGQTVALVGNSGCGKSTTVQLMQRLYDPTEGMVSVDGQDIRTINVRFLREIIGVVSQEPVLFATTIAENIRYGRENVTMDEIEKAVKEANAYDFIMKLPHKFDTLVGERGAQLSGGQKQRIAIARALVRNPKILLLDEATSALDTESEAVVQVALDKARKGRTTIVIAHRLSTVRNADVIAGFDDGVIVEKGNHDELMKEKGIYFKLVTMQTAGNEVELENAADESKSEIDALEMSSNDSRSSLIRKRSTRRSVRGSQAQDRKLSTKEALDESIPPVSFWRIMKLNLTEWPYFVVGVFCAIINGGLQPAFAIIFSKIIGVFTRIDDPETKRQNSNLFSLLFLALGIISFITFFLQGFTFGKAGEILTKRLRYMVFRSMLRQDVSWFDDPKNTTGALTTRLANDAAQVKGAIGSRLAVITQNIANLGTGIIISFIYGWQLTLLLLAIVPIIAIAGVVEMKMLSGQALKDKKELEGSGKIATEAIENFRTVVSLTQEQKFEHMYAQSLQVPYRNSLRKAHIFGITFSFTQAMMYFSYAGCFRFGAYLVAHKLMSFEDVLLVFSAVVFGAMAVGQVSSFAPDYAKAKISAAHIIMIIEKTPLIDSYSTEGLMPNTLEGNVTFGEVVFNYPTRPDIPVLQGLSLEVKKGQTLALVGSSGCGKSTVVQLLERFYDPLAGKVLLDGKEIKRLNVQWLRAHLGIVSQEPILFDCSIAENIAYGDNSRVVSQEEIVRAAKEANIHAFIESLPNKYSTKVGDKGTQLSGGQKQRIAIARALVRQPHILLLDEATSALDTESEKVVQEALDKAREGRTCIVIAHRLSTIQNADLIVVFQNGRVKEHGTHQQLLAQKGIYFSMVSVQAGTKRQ
In short: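 SW620/AD300 cells (~5×10^3/well) treated with graded paclitaxel with or without modulator (2 µM, or 0.5-2 µM in dose series; 0.1% DMSO solvent control) for 72 h; MTT (5 mg/mL stock) added 4 h, absorbance 490 nm. IC50 as mean ± SD of three independent runs; reversal fold = paclitaxel IC50 without/with modulator.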

[2] = Cytotoxicity against human SW620 cells assessed as survival at 2 uM after 72 hrs by MTT assay relative to control; type: cell-based, SW-620; details: read-out: Survival
[3] = Cytotoxicity against human SW620/AD300 cells assessed as survival at 2 uM after 72 hrs by MTT assay relative to control; type: cell-based; details: read-out: Survival

Structure (SMILES)	fold change (FC) [1]	viability at 72 h, 2 µM [2] [%]	viability at 72 h, 2 µM [3] [%]
N#Cc1c(Nc2cccc(C(F)(F)F)c2)nc(SCC(=O)NC(=O)Nc2ccccn2)nc1-c1ccc(F)c(F)c1	3.11	> 90	> 90
N#Cc1c(Nc2cccc(C(F)(F)F)c2)nc(SCc2cn(CC(=O)NC(=O)Nc3ccccn3)nn2)nc1-c1ccc(Br)cc1	2.4	> 90	> 90
Cc1cccc(Nc2nc(SCC(=O)NC(=O)Nc3ccccn3)nc(-c3ccc(C(C)C)cc3)c2C#N)c1	2.62	> 90	> 90
COc1ccccc1Nc1nc(SCc2cn(CC(=O)NC(=O)Nc3ccccn3)nn2)nc(-c2ccc(C)cc2)c1C#N	10.71	> 90	> 90
Cc1ccc(Nc2nc(SCc3cn(CC(=O)NC(=O)Nc4ccccn4)nn3)nc(-c3ccc(C)cc3)c2C#N)cc1	17.37	> 90	> 90
CC(C)c1ccc(-c2nc(SCC(=O)NC(=O)Nc3ccccn3)nc(Nc3cccc(C(F)(F)F)c3)c2C#N)cc1	37.04	> 90	> 90
Cc1ccc(Nc2nc(SCc3cn(Cc4ccccc4Cl)nn3)nc(-c3ccc(C(C)C)cc3)c2C#N)cc1	46		
COc1cc(-c2nc(SCc3ccccc3)nc(Nc3ccc(Cl)cc3)c2C#N)cc(OC)c1OC	1.24	> 90	> 90
CC(C)c1ccc(-c2nc(SCc3cn(CC(=O)NC(=O)Nc4ccccn4)nn3)nc(Nc3ccccc3O)c2C#N)cc1	13.64	> 90	> 90
COc1cc(-c2nc(SCc3ccccc3)nc(Nc3cccc(Cl)c3)c2C#N)cc(OC)c1OC	1.05	> 90	> 90
COc1ccc(Nc2nc(SCC(=O)NC(=O)Nc3ccccn3)nc(-c3ccc(C(C)C)cc3)c2C#N)cc1	2.17	> 90	> 90
COc1cc(-c2nc(SCc3cn(Cc4ccccc4Cl)nn3)nc(Nc3ccc(C)cc3)c2C#N)cc(OC)c1OC	27.54		
Cc1ccccc1Nc1nc(SCc2cn(Cc3ccc(Cl)cc3)nn2)nc(-c2ccccc2)c1C#N	116		
Cc1ccc(Nc2nc(SCc3cn(CC(=O)NC(=O)Nc4ccccn4)nn3)nc(-c3ccc(C(C)C)cc3)c2C#N)cc1	6.86	> 90	> 90
COc1cc(-c2nc(SCC(=O)NC(=O)Nc3ccccn3)nc(Nc3ccc(C(F)(F)F)cc3)c2C#N)cc(OC)c1OC	3.56	> 90	> 90
COc1cc(-c2nc(SCC(=O)NC(=O)Nc3ccccn3)nc(Nc3cccc([N+](=O)[O-])c3)c2C#N)cc(OC)c1OC	82.08	> 90	> 90
N#Cc1c(Nc2cccc(Cl)c2)nc(SCC(=O)NC(=O)Nc2ccccn2)nc1-c1ccc(F)c(F)c1	4.37	> 90	> 90
COc1cc(-c2nc(SCC(=O)NC(=O)Nc3ccccc3)nc(Nc3ccc(C(C)C)cc3)c2C#N)cc(OC)c1OC	25.07	> 90	> 90
COc1cc(-c2nc(SCc3cn(CC(=O)NC(=O)Nc4ccccn4)nn3)nc(Nc3ccc(C(C)C)cc3)c2C#N)cc(OC)c1OC	13.16	> 90	> 90
CC(C)c1ccc(-c2nc(SCc3cn(CC(=O)NC(=O)Nc4ccccn4)nn3)nc(Nc3ccc(F)cc3)c2C#N)cc1	2.11	> 90	> 90
Cc1ccc(-c2nc(SCc3cn(CC(=O)NC(=O)Nc4ccccn4)nn3)nc(Nc3cccc(C(F)(F)F)c3)c2C#N)cc1	1.88	> 90	> 90
CC(C)c1ccc(-c2nc(SCc3cn(CC(=O)NC(=O)Nc4ccccn4)nn3)nc(Nc3cccc([N+](=O)[O-])c3)c2C#N)cc1	2.99	> 90	> 90
Cc1ccc(Nc2nc(SCc3cn(Cc4ccccc4Cl)nn3)nc(-c3ccc(Br)cc3)c2C#N)cc1	3.39		
COc1ccccc1Nc1nc(SCc2cn(CC(=O)NC(=O)Nc3ccccn3)nn2)nc(-c2ccc(C(C)C)cc2)c1C#N	10.18	> 90	> 90
COc1cc(-c2nc(SCc3cn(CC(=O)NC(=O)Nc4ccccn4)nn3)nc(Nc3ccc(Cl)cc3)c2C#N)cc(OC)c1OC	1.71	> 90	> 90

Structure (SMILES)	fold change (FC) [1]	viability at 72 h, 2 µM [2] [%]	viability at 72 h, 2 µM [3] [%]
CC(C)c1ccc(Nc2nc(SCc3cn(CC(=O)NC(=O)Nc4ccccn4)nn3)nc(-c3ccc(C(C)C)cc3)c2C#N)cc1	9.49	> 90	> 90
COc1ccccc1Nc1nc(SCC(=O)NC(=O)Nc2ccccn2)nc(-c2cc(OC)c(OC)c(OC)c2)c1C#N	8.67	> 90	> 90
COc1cc(-c2nc(SCC(=O)NC(=O)Nc3ccccc3)nc(Nc3ccc(F)cc3)c2C#N)cc(OC)c1OC	25.37	> 90	> 90
CC(C)c1ccc(-c2nc(SCc3cn(CC(=O)NC(=O)Nc4ccccn4)nn3)nc(Nc3ccccc3)c2C#N)cc1	1.65	> 90	> 90
N#Cc1c(Nc2cccc(C(F)(F)F)c2)nc(SCC(=O)NC(=O)Nc2ccccn2)nc1-c1ccc(Cl)cc1	2.86	> 90	> 90
COc1cc(-c2nc(SCC(=O)NC(=O)Nc3ccccn3)nc(Nc3cccc(C(F)(F)F)c3)c2C#N)cc(OC)c1OC	58.14	> 90	> 90
COc1ccccc1Nc1nc(SCC(=O)NC(=O)Nc2ccccc2)nc(-c2cc(OC)c(OC)c(OC)c2)c1C#N	3.66	> 90	> 90
COc1ccccc1Nc1nc(SCC(=O)NC(=O)Nc2ccccn2)nc(-c2ccc(F)c(F)c2)c1C#N	13.42	> 90	> 90
COc1cc(-c2nc(SCC(=O)Nc3ccccn3)nc(Nc3cccc(Cl)c3)c2C#N)cc(OC)c1OC	5.51	> 90	> 90
COc1cc(-c2nc(SCC(=O)NC(=O)Nc3ccccn3)nc(Nc3ccccc3Cl)c2C#N)cc(OC)c1OC	38.05	> 90	> 90
COc1cc(-c2nc(SCc3cn(CC(=O)NC(=O)Nc4ccccn4)nn3)nc(Nc3cccc(C(F)(F)F)c3)c2C#N)cc(OC)c1OC	1.35	> 90	> 90
CC(C)c1ccc(-c2nc(SCc3cn(CC(=O)NC(=O)Nc4ccccn4)nn3)nc(Nc3ccc(Cl)cc3)c2C#N)cc1	1.66	> 90	> 90
COc1cc(-c2nc(SCC(=O)NC(=O)Nc3ccccc3)nc(Nc3cccc([N+](=O)[O-])c3)c2C#N)cc(OC)c1OC	21.04	> 90	> 90
COc1cc(-c2nc(SCc3cn(CC(=O)NC(=O)Nc4ccccn4)nn3)nc(Nc3ccc(C)cc3)c2C#N)cc(OC)c1OC	6.23	> 90	> 90
Cc1ccc(-c2nc(SCC(=O)NC(=O)Nc3ccccn3)nc(Nc3cccc(C(F)(F)F)c3)c2C#N)cc1	6.06	> 90	> 90
Cc1ccc(-c2nc(SCc3cn(CC(=O)NC(=O)Nc4ccccn4)nn3)nc(Nc3cccc(Cl)c3)c2C#N)cc1	13.42	> 90	> 90
COc1cc(-c2nc(SCc3cn(CC(=O)NC(=O)Nc4ccccn4)nn3)nc(Nc3cccc(Cl)c3)c2C#N)cc(OC)c1OC	1.37	> 90	> 90
CC(C)c1ccc(-c2nc(SCc3cn(CC(=O)NC(=O)Nc4ccccn4)nn3)nc(Nc3ccccc3Cl)c2C#N)cc1	4.75	> 90	> 90
CC(C)c1ccc(Nc2nc(SCc3cn(CC(=O)NC(=O)Nc4ccccn4)nn3)nc(-c3ccc(Br)cc3)c2C#N)cc1	1.7	> 90	> 90
N#Cc1c(Nc2ccc(Cl)cc2)nc(SCC(=O)NC(=O)Nc2ccccn2)nc1-c1ccc(Cl)cc1	2.32	> 90	> 90
COc1ccc(Nc2nc(SCc3cn(CC(=O)NC(=O)Nc4ccccn4)nn3)nc(-c3ccc(C(C)C)cc3)c2C#N)cc1	6.3	> 90	> 90
Cc1ccc(Nc2nc(SCC(=O)NC(=O)Nc3ccccn3)nc(-c3ccc(C(C)C)cc3)c2C#N)cc1	1.64	> 90	> 90
N#Cc1c(Nc2ccc(Cl)cc2)nc(SCC(=O)NC(=O)Nc2ccccn2)nc1-c1ccc(F)c(F)c1	3.5	> 90	> 90
Cc1ccc(Nc2nc(SCc3cn(Cc4ccccc4Cl)nn3)nc(-c3ccc(C)cc3)c2C#N)cc1	21.69		
